Blank lines part the entries; values can stand above or below the compound they belong to.
Tests used:
Mus musculus [1] = assay: Percent reduction in triglyceride (TG) after 9 days of dosing in db/db is evaluated in mice for euglycemic and hypolipidemic activities at a dose of 200 mg/kg
Mus musculus [2] = assay: Percent reduction in blood glucose is evaluated in db/db mice for euglycemic and hypolipidemic activities at a dose of 200 mg/kg
Mus musculus [3] = assay: Percent reduction in triglyceride (TG) after 9 days of dosing in db/db is evaluated in mice for euglycemic and hypolipidemic activities at a dose of 10 mg/kg
Mus musculus [4] = assay: Percent reduction in triglyceride (TG) after 9 days of dosing in db/db is evaluated in mice for euglycemic and hypolipidemic activities at a dose of 100 mg/kg
Mus musculus [5] = assay: Percent reduction in blood glucose is evaluated in db/db mice for euglycemic and hypolipidemic activities at a dose of 10 mg/kg
Mus musculus [6] = assay: Percent reduction in blood glucose is evaluated in db/db mice for euglycemic and hypolipidemic activities at a dose of 100 mg/kg
Mus musculus [7] = assay: Percent reduction in triglyceride (TG) after 9 days of dosing in db/db is evaluated in mice for euglycemic and hypolipidemic activities
[8] = Ratio between level in blood to that of the level in plasma; assay type: ADME
Method in brief: (§1)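 Wistar rats, two per drug, given 10 mg/kg orally and sacrificed at plasma tmax. Blood/plasma drawn just before sacrifice. Tissues perfused with phosphate buffer pH 5.8 and homogenized 1:4 in buffer. Drug measured by HPLC and reported as µg/g wet tissue. Ratios are tissue over plasma.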

[9] = Ratio between level in subcutaneous fat to that of the level in plasma; assay type: ADME
Method in brief: as §1

[10] = Pharmacokinetic Parameter (Cmax) was evaluated at 10 mg/kg (p.o.) in Wistar rats; assay type: ADME, organism-based; set-up: dose 10 mg/kg, route oral; conditions: rat, in vivo, po
Method in brief: (§2)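 Wistar rats (175-200 g), fasted 12 h, water free, fed 3 h post-dose. Single 10 mg/kg oral dose as 0.5% CMC suspension. Orbital sinus blood taken at 0, 0.5, 1, 2, 3, 5, 8, 12 and 24 h. Plasma assayed by reverse-phase C18 HPLC with fluorescence detection. Noncompartmental analysis gave AUC0-∞, Kel, t1/2, Cmax and tmax.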

[11] = Pharmacokinetic Parameter [Kel(1/h)] was evaluated at 10 mg/kg (p.o.) in Wistar rats; assay type: ADME, organism-based; set-up: dose 10 mg/kg, route oral; conditions: rat, in vivo, po
Method in brief: as §2

[12] = Pharmacokinetic Parameter (half-life) was evaluated at 10 mg/kg (p.o.) in Wistar rats; assay type: ADME, organism-based; set-up: dose 10 mg/kg, route oral; conditions: rat, in vivo, po
Method in brief: as §2

Rattus norvegicus [13] = assay: Tissue level at 10 mg/kg/po in wistar rats in blood; assay type: ADME, organism-based; conditions: in vivo
Method in brief: as §1

Rattus norvegicus [14] = assay: Tissue level at 10 mg/kg/po in wistar rats in liver; assay type: ADME, organism-based; conditions: in vivo
Method in brief: as §1

Rattus norvegicus [15] = assay: Tissue level at 10 mg/kg/po in wistar rats in skeletal muscle; assay type: ADME, organism-based; conditions: in vivo
Method in brief: as §1

Rattus norvegicus [16] = assay: Tissue level at 10 mg/kg/po in wistar rats in subcutaneous fat; assay type: ADME, organism-based; conditions: in vivo
Method in brief: as §1

[17] = Pharmacokinetic Parameter [tmax(h)] was evaluated at 10 mg/kg (p.o.) in Wistar rats; assay type: ADME, organism-based; set-up: dose 10 mg/kg, route oral; conditions: rat, in vivo, po
Method in brief: as §2

Rattus norvegicus [18] = assay: Tissue level at 10 mg/kg/po in wistar rats in heart; assay type: ADME, organism-based; conditions: in vivo
Method in brief: as §1

Rattus norvegicus [19] = assay: Tissue level at 10 mg/kg/po in wistar rats in brown fat; assay type: ADME, organism-based; conditions: in vivo
Method in brief: as §1

[20] = Ratio between level in brown fat to that of the level in plasma; assay type: ADME
Method in brief: as §1

[21] = Ratio between level in heart to that of the level in plasma; assay type: ADME
Method in brief: as §1

Rattus norvegicus [22] = assay: Tissue level at 10 mg/kg/po in wistar rats in plasma; assay type: ADME, organism-based; conditions: in vivo
Method in brief: as §1

[23] = Ratio between level in skeletal muscle to that of the level in plasma; assay type: ADME
Method in brief: as §1

[24] = Pharmacokinetic Parameter [Area under curve (AUC)] was evaluated at 10 mg/kg (p.o.) in Wistar rats; assay type: ADME, organism-based; set-up: dose 10 mg/kg, route oral; conditions: rat, in vivo, po
Method in brief: as §2

[25] = Ratio between level in liver to that of the level in plasma; assay type: ADME, tissue-based
Method in brief: as §1

[26] = Pharmacokinetic parameter [Kel(1/h)] was evaluated at 10 mg/kg (p.o.) in Wistar rats; assay type: ADME, organism-based; set-up: dose 10 mg/kg, route oral; conditions: rat, in vivo, po
Method in brief: as §2

[27] = Pharmacokinetic parameter (tmax(h)) was evaluated at 10 mg/kg (p.o.) in Wistar rats; assay type: ADME, organism-based; set-up: dose 10 mg/kg, route oral; conditions: rat, in vivo, po
Method in brief: as §2

[28] = Pharmacokinetic parameter (Cmax) was evaluated at 10 mg/kg (p.o.) in Wistar rats; assay type: ADME, organism-based; set-up: dose 10 mg/kg, route oral; conditions: rat, in vivo, po
Method in brief: as §2

[29] = Pharmacokinetic parameter (half-life) was evaluated at 10 mg/kg (p.o.) in Wistar rats; assay type: ADME, organism-based; set-up: dose 10 mg/kg, route oral; conditions: rat, in vivo, po
Method in brief: as §2

[30] = Pharmacokinetic parameter [area under curve (AUC)] was evaluated at 10 mg/kg (p.o.) in Wistar rats; assay type: ADME, organism-based; set-up: dose 10 mg/kg, route oral; conditions: rat, in vivo, po
Method in brief: as §2

Structure (SMILES): O=C1NC(=O)/C(=C/c2ccc(OCCn3ccc4cc(Cl)ccc43)cc2)S1
Reduction (Mus musculus [1]): 11%
Reduction (Mus musculus [2]): 39%

Structure (SMILES): CN(CCOc1ccc(/C=C2\SC(=O)NC2=O)cc1)c1ccccn1
Reduction (Mus musculus [3]): 32%
Reduction (Mus musculus [4]): 32%
Reduction (Mus musculus [5]): 56%
Reduction (Mus musculus [6]): 56%

Structure (SMILES): O=C1NC(=O)/C(=C/c2ccc(OCCn3ccc4ccccc43)cc2)S1
Reduction (Mus musculus [7]): 37%
Reduction (Mus musculus [2]): 33%

Structure (SMILES): CCOC(=O)c1cc2ccccc2n1CCOc1ccc(/C=C2\SC(=O)NC2=O)cc1
Reduction (Mus musculus [1]): 13%
Reduction (Mus musculus [2]): 0%

Structure (SMILES): CN(CCOc1ccc(CC2SC(=O)NC2=O)cc1)c1ccccn1 (stereo unspecified) [ROSIGLITAZONE]
Reduction (Mus musculus [1]): 55%
Reduction (Mus musculus [3]): 46%
Reduction (Mus musculus [4]): 46%
Reduction (Mus musculus [2]): 67%
Reduction (Mus musculus [5]): 100%
Reduction (Mus musculus [6]): 71%

Structure (SMILES): O=C1NC(=O)/C(=C/c2ccc(OCCN3CCc4ccccc43)cc2)S1
Reduction (Mus musculus [1]): 83%
Reduction (Mus musculus [2]): 61%

Structure (SMILES): O=C1NC(=O)/C(=C\c2ccc(OCCn3c4ccccc4c4ccccc43)cc2)S1
Reduction (Mus musculus [4]): 44%
Reduction (Mus musculus [6]): 0%

Structure (SMILES): O=C1NC(=O)/C(=C/c2ccc(OCCn3ccc4cccnc43)cc2)S1
Reduction (Mus musculus [1]): 79%
Reduction (Mus musculus [2]): 36%

Structure (SMILES): O=C1NC(=O)C(Cc2ccc(OCCn3ccc4cccnc43)cc2)S1 (stereo unspecified)
Reduction (Mus musculus [1]): 74%
Reduction (Mus musculus [2]): 33%

Structure (SMILES): COC(=O)C(N)Cc1cn(CCOc2ccc(/C=C3\SC(=O)NC3=O)cc2)c2ccccc12 (stereo unspecified)
Reduction (Mus musculus [4]): 64%
Reduction (Mus musculus [6]): 27%

Structure (SMILES): O=C1NC(=O)C(Cc2ccc(OCCn3c4ccccc4c4ccccc43)cc2)S1 (stereo unspecified)
Reduction (Mus musculus [4]): 21%
Reduction (Mus musculus [6]): 0%

Structure (SMILES): O=C1NC(=O)/C(=C/c2ccc(OCCn3c(C(=O)O)cc4ccccc43)cc2)S1
Reduction (Mus musculus [1]): 0%
Reduction (Mus musculus [2]): 12%

Structure (SMILES): O=C1NC(=O)/C(=C/c2ccc(OCCn3ccnc3)cc2)S1
Reduction (Mus musculus [1]): 72%
Reduction (Mus musculus [2]): 13%

Structure (SMILES): O=C1NC(=O)/C(=C/c2ccc(OCCn3cnc4ccccc43)cc2)S1
Reduction (Mus musculus [1]): 76%
Reduction (Mus musculus [2]): 33%

blood plasma ratio [8]: 0.51
Kp [9]: 0.53
Cmax [10]: 29400 ng/mL
k el [11]: 0.0002 s⁻¹
half-life [12]: 1.02 h
Concentration (Rattus norvegicus [13]): 13800 ng/mL
Concentration (Rattus norvegicus [14]): 10.9 µg/g
Concentration (Rattus norvegicus [15]): 0.87 µg/g
Concentration (Rattus norvegicus [16]): 14.32 µg/g
Tmax [17]: 0.5 h
Concentration (Rattus norvegicus [18]): 1.63 µg/g
Concentration (Rattus norvegicus [19]): 2.1 µg/g
Kp [20]: 0.08
Kp [21]: 0.06
Concentration (Rattus norvegicus [22]): 27200 ng/mL
Kp [23]: 0.03
AUC [24]: 59200 ng·h/mL
Kp [25]: 0.4
Structure (SMILES): CN(CCOc1ccc(CC2SC(=O)NC2=O)cc1)c1ccccn1.O=C(O)/C=C\C(=O)O (stereo unspecified) [ROSIGLITAZONE MALEATE]
Reduction (Mus musculus [7]): 37%
Reduction (Mus musculus [5]): 55%

Structure (SMILES): Cc1cc2ccccc2n1CCOc1ccc(/C=C2\SC(=O)NC2=O)cc1
Reduction (Mus musculus [1]): 41%
Reduction (Mus musculus [2]): 16%

Structure (SMILES): Cc1c(C)c2c(c(C)c1O)CCC(C)(COc1ccc(CC3SC(=O)NC3=O)cc1)O2 (stereo unspecified) [TROGLITAZONE]
Reduction (Mus musculus [5]): 41%

Structure (SMILES): Cc1c(C)n(CCOc2ccc(/C=C3\SC(=O)NC3=O)cc2)c2ccccc12
Reduction (Mus musculus [1]): 2%
Reduction (Mus musculus [2]): 40%

Structure (SMILES): O=C1NC(=O)C(Cc2ccc(OCCN3CCc4ccccc43)cc2)S1 (stereo unspecified)
Reduction (Mus musculus [1]): 79%
Reduction (Mus musculus [2]): 33%

blood plasma ratio [8]: 0.62
k el [26]: 6.94e-05 s⁻¹
Kp [9]: 0.13
Tmax [27]: 3.67 h
Cmax [28]: 14500 ng/mL
Concentration (Rattus norvegicus [13]): 7240 ng/mL
Concentration (Rattus norvegicus [14]): 10.01 µg/g
Concentration (Rattus norvegicus [15]): 0.85 µg/g
half-life [29]: 3.28 h
Concentration (Rattus norvegicus [16]): 1.5 µg/g
Concentration (Rattus norvegicus [18]): 2.45 µg/g
Concentration (Rattus norvegicus [19]): 1.23 µg/g
Kp [20]: 0.1
Kp [21]: 0.21
Concentration (Rattus norvegicus [22]): 11800 ng/mL
AUC [30]: 129000 ng·h/mL
Kp [23]: 0.07
Kp [25]: 0.85
Structure (SMILES): O=C1NC(=O)C(Cc2ccc(OCCn3ccc4ccccc43)cc2)S1 (stereo unspecified)
Reduction (Mus musculus [4]): 77%
Reduction (Mus musculus [6]): 74%

From ChEMBL document CHEMBL1131213, “Novel euglycemic and hypolipidemic agents. 1” (J Med Chem, 1998)
